Assay [1] has as its target T1, Protein cereblon/Cyclin-dependent kinase 2/Cyclin-dependent kinase 9 (Homo sapiens, UniProt P24941+P50750+Q96SW2). In words: Protac activity at CRBN/CDK2/CDK9 in AR-negative human PC3 cells assessed as reduction in Mcl-1 protein expression at 500 nM measured after 2 to 24 hrs by Western blot analysis. It counts as cell-based. The note with it: PC-3. The method, boiled down:
(§1)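 PC-3 cells treated with 500 nM degrader for varying times. Lysates blotted for CDK2, CDK4, CDK6, CDK9, c-Myc and Mcl-1, each at 1/1000 primary antibody, with β-tubulin reference and chemiluminescent detection.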
(A western blot detects proteins with antibodies after separation by electrophoresis.)

In assay [2] the target is T1, Protein cereblon/Cyclin-dependent kinase 2/Cyclin-dependent kinase 9. Description: Protac activity at CRBN/CDK2/CDK9 in AR-negative human PC3 cells assessed as reduction in c-Myc protein expression at 500 nM measured after 2 to 24 hrs by Western blot analysis. The format is cell-based. The note with it: PC-3. The method, boiled down: as §1
Assay [3] shares this target. Description: Protac activity at CRBN/CDK2/CDK9 in human 22Rv1 cells assessed as CDK9 degradation at 0.25 to 10 uM after 12 hrs by Westernblot analysis. It counts as cell-based. As to conditions: CWR22R. In outline:
(§2)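 22Rv1, HCT-116 (RPMI 1640, 10% FBS) and MCF-7 cells treated with degrader at indicated concentrations for 12 h. CDK2 and CDK9 blotted with β-tubulin loading control.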

Assay [4] has the same target. Description: Protac activity at CRBN/CDK2/CDK9 in human MCF7 cells assessed as CDK9 degradation at 0.25 to 10 uM after 12 hrs by Westernblot analysis. The format is cell-based. The method, boiled down:
as §2

Assay [5] deals with PC-3. Description: Induction of cell cycle arrest in human PC3 cells assessed as accumulation at S phase at 3 uM after 48 hrs by propidium iodide staining based flow cytometry (reference value: 17.96%). It counts as functional. (Flow cytometry measures light scatter and fluorescence of single cells or particles in a stream.)
In assay [6] the target is Protein cereblon/Cyclin-dependent kinase 2 (Homo sapiens) (UniProt P24941+Q96SW2). In words: Protac activity at CRBN/CDK2 in AR-negative human PC3 cells assessed as induction of CDK2 protein degradation at 50 nM after 12 hrs by Western blot analysis. The note with it: PC-3. It counts as cell-based. In outline: (§3)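 PC-3 cells (5 × 10^5 per well) treated 12 h at single concentrations (50 nM, 500 nM, 1, 5 or 30 µM). RIPA lysates (50 µg) run on 10% SDS-PAGE and immunoblotted for CDK2, CDK5, CDK9 with β-tubulin loading control, then detected by chemiluminescence. Band intensities quantified densitometrically.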

The target in assay [7] is T1, Protein cereblon/Cyclin-dependent kinase 2/Cyclin-dependent kinase 9. Description: Protac activity at CRBN/CDK2/CDK9 in AR-negative human PC3 cells assessed as CDK9 degradation at 250 nM preincubated with proteasome inhibitor MG132 for 2 hrs and measured after 8 hrs by Western blot analysis. The note with it: PC-3. The format is cell-based. The method, boiled down:
(§4)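 PC-3 cells pretreated 2 h with 5 µM DMSO, FN-1501, pomalidomide or MG-132, then exposed to degrader at 250 nM for 8 h. Lysates probed for CDK2 and CDK9, β-tubulin as loading control. 50 µg protein per lane, 10% SDS-PAGE, chemiluminescent detection.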

Assay [8] concerns PC-3. Description: Induction of cell cycle arrest in human PC3 cells assessed as accumulation at G0/G1 phase at 3 uM after 48 hrs by propidium iodide staining based flow cytometry (reference value: 59.80%). It counts as functional.
For assay [9], the target named is Protein cereblon/Cyclin-dependent kinase 4 (Homo sapiens) (UniProt P11802+Q96SW2). Description: Protac activity at CRBN/CDK4 in AR-negative human PC3 cells assessed as induction of CDK4 protein degradation at 500 nM after 24 hrs by Western blot analysis. It counts as cell-based. The note with it: PC-3. The method, boiled down: as §1
Another assay concerns the target CDK2/Cyclin A2 (Homo sapiens, UniProt P24941). In words: Inhibition of tracer K10 binding to NanoLuc-CDK2/Cyclin A (unknown origin) expressed in human HEK293 cells after 1 hr in presence of ATP by NanoBRET assay. The format is cell-based. The method, boiled down: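 Cell-based target engagement run by a contract lab. HEK293 cells pretreated with NanoBRET Tracer K-10, then exposed to compound for 1 h with 10 µM ATP, and BRET signal read. 10-point, 3-fold dilutions from 1 µM. Staurosporine reference used 4-fold dilutions from 20 µM. IC50 from sigmoidal dose-response fit.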
(In BRET a luciferase serves as donor, and the signal depends on an acceptor being close.)

Assay [10] addresses T1, Protein cereblon/Cyclin-dependent kinase 2/Cyclin-dependent kinase 9. In words: Protac activity at CRBN/CDK2/CDK9 in AR-negative human PC3 cells assessed as induction of CDK2 protein degradation after 24 hrs by Western blot analysis. It counts as cell-based. The method, boiled down: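 PC-3 cells exposed to a degrader concentration series, then immunoblotted for CDK2 and CDK9 versus β-tubulin. The figure legend gives 24 h exposure. DC50 taken as mean of 2 determinations from densitometry.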

In assay [11] the test system is PC-3. Description: Antiproliferative activity against AR-negative human PC3 cells assessed as reduction in cell viability after 5 days by CCK8 assay. The format is functional, cell-based. The note with it: PC-3, 120 h. The method, boiled down: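 Cells seeded at 3 × 10^3 per well for 24 h, then dosed in 10-point, 3-fold serial dilution from 10 µM. CCK-8 added after 5 days, 4 h at 37 °C, absorbance at 450 nm. IC50 averaged from three separate determinations (at least two independent runs, duplicate wells). PC-3 grown in DMEM/F12 (1:1), LO2 in RPMI 1640, both with 10% FBS.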

Assay [12] addresses T1, Protein cereblon/Cyclin-dependent kinase 2/Cyclin-dependent kinase 9. Description: Protac activity at CRBN/CDK2/CDK9 in AR-negative human PC3 cells assessed as induction of CDK2 protein degradation at 1 uM after 12 hrs by Western blot analysis. The note with it: PC-3. It counts as cell-based. The method, boiled down:
as §3

The target in assay [13] is Protein cereblon/Cyclin-dependent kinase 9 (Homo sapiens) (UniProt P50750+Q96SW2). Description: Protac activity at CRBN/CDK9 in AR-negative human PC3 cells assessed as induction of CDK9 protein degradation at 50 nM after 12 hrs by Western blot analysis. The format is cell-based. The note with it: PC-3. In outline: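 PC-3 cells (DMEM/F12 1:1, 10% FBS, 1% pen/strep, 37 °C, 5% CO2) plated at 5 × 10^5 per well, exposed to compound for 12 h. RIPA lysates with protease inhibitors; 50 µg total protein run on 10% SDS-PAGE, transferred to PVDF, blocked in 5% milk/TBS-T. Probed with anti-CDK9 (1/1000), β-tubulin loading control, HRP secondary, chemiluminescence; bands scored as degradation detected or not.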

For assay [14], the target named is T1, Protein cereblon/Cyclin-dependent kinase 2/Cyclin-dependent kinase 9. Description: Protac activity at CRBN/CDK2/CDK9 in AR-negative human PC3 cells assessed as CDK9 degradation at 250 nM preincubated with pomalidomide for 2 hrs and measured after 8 hrs by Western blot analysis. The format is cell-based. As to conditions: PC-3. The method, boiled down: as §4

Assay [15] deals with PC-3. Description: Induction of cell cycle arrest in human PC3 cells assessed as accumulation at G0/G1 phase at 1 uM after 48 hrs by propidium iodide staining based flow cytometry (reference value: 59.80%). The format is functional.
Assay [16] deals with T1, Protein cereblon/Cyclin-dependent kinase 2/Cyclin-dependent kinase 9. In words: Protac activity at CRBN/CDK2/CDK9 in AR-negative human PC3 cells assessed as induction of CDK9 protein degradation at 30 uM after 12 hrs by Western blot analysis. The note with it: PC-3. It counts as cell-based. The method, boiled down: as §3

Molecules are shown by their SMILES. pIC50: −log10 of the molar value. The source made the active and inactive calls. The calls are words filed in the database; no cut-off is given here.

Sequence of Protein cereblon/Cyclin-dependent kinase 4 (Homo sapiens) (P11802 2-303 limits assumed): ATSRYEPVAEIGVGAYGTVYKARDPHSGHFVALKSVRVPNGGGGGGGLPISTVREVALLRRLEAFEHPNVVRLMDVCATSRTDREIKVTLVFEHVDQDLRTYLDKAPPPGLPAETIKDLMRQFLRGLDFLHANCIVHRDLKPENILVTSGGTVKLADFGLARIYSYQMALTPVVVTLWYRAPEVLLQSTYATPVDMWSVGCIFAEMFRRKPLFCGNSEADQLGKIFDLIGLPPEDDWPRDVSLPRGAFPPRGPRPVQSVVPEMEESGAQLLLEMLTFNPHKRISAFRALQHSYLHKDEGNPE
Sequence of Protein cereblon/Cyclin-dependent kinase 4 (Homo sapiens) (Q96SW2 whole entry partner): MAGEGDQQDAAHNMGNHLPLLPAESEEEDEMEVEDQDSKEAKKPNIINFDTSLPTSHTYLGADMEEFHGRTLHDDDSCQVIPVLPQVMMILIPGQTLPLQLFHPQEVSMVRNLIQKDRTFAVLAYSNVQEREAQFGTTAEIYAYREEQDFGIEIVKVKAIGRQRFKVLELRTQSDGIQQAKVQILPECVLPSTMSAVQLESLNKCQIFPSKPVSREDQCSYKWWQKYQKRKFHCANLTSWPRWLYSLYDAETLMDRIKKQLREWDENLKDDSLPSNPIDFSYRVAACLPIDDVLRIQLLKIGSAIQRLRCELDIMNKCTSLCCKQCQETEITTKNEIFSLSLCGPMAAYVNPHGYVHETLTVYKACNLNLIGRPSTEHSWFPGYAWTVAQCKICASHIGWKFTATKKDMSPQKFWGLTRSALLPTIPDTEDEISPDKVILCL
Sequence of Protein cereblon/Cyclin-dependent kinase 9 (Homo sapiens) (P50750 whole entry, looked up): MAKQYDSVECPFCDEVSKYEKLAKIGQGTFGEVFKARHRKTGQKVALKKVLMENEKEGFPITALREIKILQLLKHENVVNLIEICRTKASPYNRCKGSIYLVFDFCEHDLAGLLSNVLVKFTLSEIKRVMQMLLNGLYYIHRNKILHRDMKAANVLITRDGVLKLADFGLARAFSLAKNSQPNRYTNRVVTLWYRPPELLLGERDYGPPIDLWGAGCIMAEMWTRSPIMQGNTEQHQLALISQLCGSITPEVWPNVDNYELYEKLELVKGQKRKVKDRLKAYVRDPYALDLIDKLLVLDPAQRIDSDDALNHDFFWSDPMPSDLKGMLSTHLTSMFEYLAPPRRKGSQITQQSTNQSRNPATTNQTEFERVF
Sequence of Protein cereblon/Cyclin-dependent kinase 9 (Homo sapiens) (Q96SW2 whole entry, looked up): as the sequence (Q96SW2 whole entry partner) above

On to `O=C(CCC(=O)N1CCN(Cc2ccc(NC(=O)c3n[nH]cc3Nc3ncnc4[nH]ccc34)cc2)CC1)NCCNc1cccc2c1C(=O)N(C1CCC(=O)NC1=O)C2=O` (stereo not drawn), for which the result in [1], in [2], in [3], in [4], in assay [6] and in [12] was Active. The result in [13] and in assay [16] was Active. Also, the Activity was 11.24% in the assay on PC-3 [5], 52.76% with PC-3 [8], “Dose-dependent effect” in [10] (PC-3) and 53.95% in the assay on PC-3 [15]. The outcome in assay [7], in assay [9] and in [14] was inactive. Also, the pIC50 – broadly, −log10 of the IC50, conventionally taken in molar units – is 8.13 on CDK2/Cyclin A2 and 6.92 with PC-3 [11]. For the same compound, in assay [10] (pc-3), the DC50 (commonly the concentration at which degradation of the target reaches its halfway point) worked out at 62 nM.

The record behind these values is ChEMBL document CHEMBL4602651, “Development of selective mono or dual PROTAC degrader probe of CDK isoforms” (Eur J Med Chem, 2020).
